Laboratory results taken from ChEMBL document CHEMBL4265912, “Design, synthesis and identification of novel substituted 2-amino thiazole analogues as potential anti-inflammatory agents targeting 5-lipoxygenase” (Eur J Med Chem, 2018).

T1: Polyunsaturated fatty acid 5-lipoxygenase (Homo sapiens) (UniProt P09917)
T1 sequence (whole entry): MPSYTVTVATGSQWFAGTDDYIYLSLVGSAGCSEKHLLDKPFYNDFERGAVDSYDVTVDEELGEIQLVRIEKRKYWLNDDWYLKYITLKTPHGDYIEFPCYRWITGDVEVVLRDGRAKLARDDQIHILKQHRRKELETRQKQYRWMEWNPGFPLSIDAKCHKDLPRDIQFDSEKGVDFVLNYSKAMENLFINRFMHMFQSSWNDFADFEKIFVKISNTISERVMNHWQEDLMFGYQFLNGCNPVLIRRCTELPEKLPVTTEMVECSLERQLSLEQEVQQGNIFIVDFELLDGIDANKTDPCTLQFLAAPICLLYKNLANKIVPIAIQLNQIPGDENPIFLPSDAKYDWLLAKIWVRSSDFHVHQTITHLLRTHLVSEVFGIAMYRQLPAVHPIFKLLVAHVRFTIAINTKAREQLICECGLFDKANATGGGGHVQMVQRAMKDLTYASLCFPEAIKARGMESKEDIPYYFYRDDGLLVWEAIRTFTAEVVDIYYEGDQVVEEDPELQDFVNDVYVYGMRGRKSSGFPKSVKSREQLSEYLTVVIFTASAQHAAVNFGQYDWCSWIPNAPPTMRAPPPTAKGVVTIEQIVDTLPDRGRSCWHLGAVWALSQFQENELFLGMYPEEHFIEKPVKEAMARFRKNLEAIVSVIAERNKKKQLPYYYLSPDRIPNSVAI

T2: Polyunsaturated fatty acid 5-lipoxygenase (Homo sapiens, UniProt P09917)
T2 sequence (P09917 whole entry): T1 sequence (whole entry)

B1: Polyunsaturated fatty acid 5-lipoxygenase (Homo sapiens), P09917 (protein)
chain: T1 sequence (whole entry)

Key:
[1] = target: T1, Polyunsaturated fatty acid 5-lipoxygenase (Homo sapiens); assay: Inhibition of recombinant human 5-LOX expressed in Escherichia coli BL21 at 10 uM using arachidonic acid as substrate by UV-vis spectrophotometric method relative to control
In short: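 Partially purified human 5-LOX, expressed in E. coli BL21 (IPTG induction, ammonium sulfate precipitation, 100000 × g supernatant). Buffer: 25 mM HEPES pH 7.3, EDTA, 10 mM CaCl2, 4 mM ATP; compound in 2% DMSO added at 4 °C; started with 30 μM AA. 5-HPETE read at 236 nm. Single point at 10 μM; IC50 from inhibition-versus-concentration curves; three repeats.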

[2] = Antioxidant activity assessed as DPPH radical scavenging activity at 20 uM measured after 30 mins; format: functional
In short: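 Test compound at 20 μM added to 0.1 mM DPPH in methanol, incubated 30 min at room temperature in dark; absorbance read at 517 nm; ascorbic acid reference; percent scavenging calculated; three repeats, mean ± SEM.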

[3] = target: T2, Polyunsaturated fatty acid 5-lipoxygenase; assay: Inhibition of recombinant human 5-LOX expressed in Escherichia coli BL21 using arachidonic acid as substrate by UV-vis spectrophotometric method
In short: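 Partially purified human 5-LOX, expressed in E. coli BL21 (IPTG induction, ammonium sulfate precipitation, 100000 × g supernatant). Buffer: 25 mM HEPES pH 7.3, EDTA, 10 mM CaCl2, 4 mM ATP; compound in 2% DMSO added at 4 °C; started with 30 μM AA.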

[4] = target: T1, Polyunsaturated fatty acid 5-lipoxygenase (Homo sapiens); assay: Inhibition of recombinant human 5-LOX pseudoperoxidase activity expressed in Escherichia coli BL21 assessed as compound redox activity by measuring decrease in 13(S)-HpODE product formation at 10 uM by UV-vis spectrophotometric method; design: scale not given: the % may be the effect or the level left
In short: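 Pseudoperoxidase: 10 μM inhibitor (1:1 to substrate) starts reaction in 50 mM potassium phosphate pH 7.4, 0.3 mM CaCl2, 0.1 mM EDTA, 200 μM ATP, 10 μM 13(S)-HPODE with 5-LOX; loss of hydroperoxide followed at 234 nm over 300 s, relative to control.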

[5] = compound: COc1ccc(-c2nc(N(c3ccccc3)c3ccccc3)sc2C(=O)c2ccccc2)cc1; assay: Competitive inhibition of recombinant human 5-LOX expressed in Escherichia coli BL21 assessed as Km for substrate at 5 uM using arachidonic acid as substrate by Lineweaver-Burk plot analysis (reference value: 0.42 +/- 0.15 microM)
[6] = compound: COc1ccc(-c2nc(N(c3ccccc3)c3ccccc3)sc2C(=O)c2ccccc2)cc1; assay: Competitive inhibition of recombinant human 5-LOX expressed in Escherichia coli BL21 assessed as Vmax for substrate at 10 uM using arachidonic acid as substrate by Lineweaver-Burk plot analysis (reference value: 0.39 +/- 0.02 nmol/min)
[7] = compound: O=C(NC(=S)N1CCN(c2ccccc2)CC1)c1ccccc1; assay: Mixed non-competitive inhibition of recombinant human 5-LOX expressed in Escherichia coli BL21 assessed as Vmax for substrate at 10 uM using arachidonic acid as substrate by Lineweaver-Burk plot analysis (reference value: 0.48 +/- 0.02 nmol/min)
[8] = compound: O=C(NC(=S)N1CCN(c2ccccc2)CC1)c1ccccc1; assay: Mixed non-competitive inhibition of recombinant human 5-LOX expressed in Escherichia coli BL21 assessed as Km for substrate at 5 uM using arachidonic acid as substrate by Lineweaver-Burk plot analysis (reference value: 0.7761 +/- 0.22 microM)
[9] = compound: COc1ccc(-c2nc(N(c3ccccc3)c3ccccc3)sc2C(=O)c2ccccc2)cc1; assay: Competitive inhibition of recombinant human 5-LOX expressed in Escherichia coli BL21 assessed as Vmax for substrate at 5 uM using arachidonic acid as substrate by Lineweaver-Burk plot analysis (reference value: 0.39 +/- 0.02 nmol/min)
[10] = compound: O=C(NC(=S)N1CCN(c2ccccc2)CC1)c1ccccc1; assay: Mixed non-competitive inhibition of recombinant human 5-LOX expressed in Escherichia coli BL21 assessed as Vmax for substrate at 5 uM using arachidonic acid as substrate by Lineweaver-Burk plot analysis (reference value: 0.48 +/- 0.02 nmol/min)
[11] = compound: COc1ccc(-c2nc(N(c3ccccc3)c3ccccc3)sc2C(=O)c2ccccc2)cc1; assay: Competitive inhibition of recombinant human 5-LOX expressed in Escherichia coli BL21 assessed as Km for substrate at 10 uM using arachidonic acid as substrate by Lineweaver-Burk plot analysis (reference value: 0.42 +/- 0.15 microM)
[12] = compound: O=C(NC(=S)N1CCN(c2ccccc2)CC1)c1ccccc1; assay: Mixed non-competitive inhibition of recombinant human 5-LOX expressed in Escherichia coli BL21 assessed as Km for substrate at 10 uM using arachidonic acid as substrate by Lineweaver-Burk plot analysis (reference value: 0.7761 +/- 0.22 microM)

| Molecule | inhibition [1] [%] | Activity [2] [%] | other results |
| --- | --- | --- | --- |
| COc1ccc(-c2nc(N(C)Cc3ccccc3)sc2C(=O)c2ccccc2)cc1 | 17.7 | -1.9 |  |
| COc1ccc(C(=O)NC(=S)N2CCCCC2)cc1 | 86 | 21.8 | IC50 [3]: 3.3 µM |
| O=C(c1ccccc1)c1sc(N2CCOCC2)nc1-c1ccccc1 | 85.3 | 9.5 | Activity [4]: 2.1%; IC50 [3]: 2.3 µM |
| COc1ccc(C(=O)NC(=S)N2CCOCC2)cc1 | 68.3 | 3.9 |  |
| O=C(NC(=S)N1CCOCC1)c1ccccc1 | 79.4 | 19.1 |  |
| COc1ccc(C(=O)NC(=S)N2CCN(c3ccccc3)CC2)cc1 | 36.8 | 3.7 |  |
| O=C(NC(=S)N1CCCC1)c1ccccc1 | 24.5 | 25.6 |  |
| O=C(NC(=S)N1CCOCC1)c1ccc(F)cc1 | 29.5 | 9.1 |  |
| O=C(c1ccccc1)c1sc(N2CCN(c3ccccc3)CC2)nc1-c1ccccc1 | 38.3 | -0.7 |  |
| CN(Cc1ccccc1)c1nc(-c2ccccc2)c(C(=O)c2ccccc2)s1 | 53.1 | 3.6 |  |
| CN(c1ccccc1)c1nc(-c2ccccc2)c(C(=O)c2ccccc2)s1 | 67.8 | 4.6 |  |
| O=C(NC(=S)N(c1ccccc1)c1ccccc1)c1ccccc1 | 73.3 | 11.3 |  |
| COc1ccc(C(=O)NC(=S)N(c2ccccc2)c2ccccc2)cc1 | 19.2 | 8.1 |  |
| O=C(c1ccccc1)c1sc(N(c2ccccc2)c2ccccc2)nc1-c1ccccc1 | 48.6 | -4.7 |  |
| O=C(c1ccccc1)c1sc(N2CCCC2)nc1-c1ccccc1 | 75.3 | -2.9 |  |
| COc1ccc(-c2nc(N(c3ccccc3)c3ccccc3)sc2C(=O)c2ccccc2)cc1 | 92.8 | 11.8 | Activity [4]: 29.4%; IC50 [3]: 0.9 µM |
| O=C(NC(=S)N1CCCCC1)c1ccc(F)cc1 | 80.7 | 5.9 | IC50 [3]: 3.8 µM |

| Molecule | inhibition [1] [%] | Activity [2] [%] | other results |
| --- | --- | --- | --- |
| O=C(NC(=S)N1CCN(c2ccccc2)CC1)c1ccccc1 | 91.3 | 24.1 | Activity [4]: -46.2%; IC50 [3]: 1.4 µM |
| O=C(c1ccccc1)c1sc(N2CCCCC2)nc1-c1ccccc1 | 85.2 | 8.5 | Activity [4]: 0.6%; IC50 [3]: 3.1 µM |
| COc1ccc(-c2nc(N3CCN(c4ccccc4)CC3)sc2C(=O)c2ccccc2)cc1 | 53.1 | 7.8 |  |
| O=C1O[C@H]([C@@H](O)CO)C(O)=C1O |  | 84.1 |  |
| O=C(c1ccccc1)c1sc(N(c2ccccc2)c2ccccc2)nc1-c1ccc([N+](=O)[O-])cc1 | 79.6 | -2.8 |  |
| CN(Cc1ccccc1)C(=S)NC(=O)c1ccccc1 | 80.7 | 18.4 |  |
| O=C(NC(=S)N1CCN(c2ccccc2)CC1)c1ccc(F)cc1 | 23.6 | 6.3 |  |
| CN(C(=S)NC(=O)c1ccccc1)c1ccccc1 | 78.7 | 13.2 |  |
| O=C(NC(=S)N1CCCCC1)c1ccccc1 | 56.8 | 23.7 |  |
| O=C(c1ccccc1)c1sc(N2CCOCC2)nc1-c1ccc(F)cc1 | 50.2 | -0.8 |  |
| O=C(NC(=S)N1CCN(c2ccccc2)CC1)c1ccc([N+](=O)[O-])cc1 | 76.6 | 20.3 |  |
| COc1ccc(-c2nc(N3CCCCC3)sc2C(=O)c2ccccc2)cc1 | 62 | 9.6 |  |
| CC(c1cc2ccccc2s1)N(O)C(N)=O (configuration not stated) |  | 17.8 |  |
| O=C(c1ccccc1)c1sc(N2CCN(c3ccccc3)CC2)nc1-c1ccc([N+](=O)[O-])cc1 | 67.8 | 8.2 |  |
| COc1ccc(C(=O)NC(=S)N(C)Cc2ccccc2)cc1 | 26.5 | 7.4 |  |
| O=C(NC(=S)N(c1ccccc1)c1ccccc1)c1ccc([N+](=O)[O-])cc1 | 30.9 | 4.7 |  |
| B1 |  |  | Km [5]: 0.99 µM; Vmax [6]: 0.38 nmol/min; Vmax [7]: 0.34 nmol/min; Km [8]: 0.79 µM; Vmax [9]: 0.38 nmol/min; Vmax [10]: 0.4 nmol/min; Km [11]: 1.51 µM; Km [12]: 0.767 µM |
